For data set [1], the system named is intraerythrocytic stage P. falciparum (strain 3D7). In words: In vitro antiplasmodial SYBR Green I-based fluorescence assay, 96 h, strain 3D7. The class given is cell-based, Plasmodium falciparum. As to conditions: for IC50: 96 h; for inhibition: 3D7, read-out: inhibition of parasite proliferation at the single (highest) concentration tested. A digest of the protocol: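 Synchronous ring-stage parasites in O+ erythrocytes, 0.5% parasitemia and 1% hematocrit, in RPMI 1640 with HEPES, Glutamax, 11 mM glucose, 200 μM hypoxanthine, gentamicin and 0.6% Albumax II. […] Frozen at −80 °C, then SYBR Safe lysis (20 mM Tris pH 7.5, EDTA, saponin, Triton X-100). Fluorescence as % of untreated control; IC50 from four-parameter fit, mean ± SEM, n = 3.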

The next data set deals with β-hematin formation. In words: Detergent mediated β-hematin assay. As to conditions: cell-free detergent mediated assay; Fig. S4. The class given is biochemical.
A short description of the next data set: Solubility in DMSO. The data set is classed as physicochemical. As to conditions: other compounds dissolved to 200 mM; these dissolved to between 10 and 100 mM.
The test system of data set [2] is [Na^+]cyt of isolated trophozoite-stage 3D7 parasites (PfATP4). In words: Cytosolic Na+ measurements. The data set is classed as cell-based, Plasmodium falciparum. As to conditions: isolated 3D7 trophozoites; 13i 1 μM and 10 μM, cipargamin 50 nM; final 85–90 min. A digest of the protocol:
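Saponin-freed trophozoite-stage 3D7 parasites loaded with SBFI, in 96-well plates at 37 °C in saline (125 mM NaCl, 5 mM KCl, 1 mM MgCl2, 20 mM glucose, 25 mM HEPES, pH 7.1). Controls: DMSO solvent (0.1–0.2% v/v) and a PfATP4-inhibitor positive control. Final [Na+]cyt averaged over 85–90 min of exposure. Three independent experiments on separate days, mean + SEM, Dunnett's test versus DMSO.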

[3] abbreviates: Plasmodium falciparum, 3D7, 96 h, read-out: IC50 (P. falciparum proliferation), strain 3D7.

Each structure is given as a SMILES string. Like-named read-outs stand apart in the source and are kept apart here.

The record followed here is article PMC11068522 (International Journal for Parasitology: Drugs and Drug …, 2024).

`COc1cc(C)ccc1NC(=S)c1ccc2ccccc2c1` [Compound 13b]: in data set [1] (setting [3]), the IC50 came to 23 µM. The inhibition in data set [1] (Plasmodium falciparum) was above 50%. Besides, the “effect on β-hematin formation” value with β-hematin formation is recorded as “none”.

For the molecule `COc1cc(C)ccc1NC(=O)c1nccc2ccccc12` [Compound 12a], in data set [1] (setting [3]), the IC50 came to 69 µM. The “solubility in DMSO” value in the data set “Solubility in DMSO” is listed as “lower solubility”.

Consider `COc1cc(C)ccc1NC(=O)c1ccc2ccccc2c1` [Compound 12b], for which the IC50 in data set [1] (setting [3]) is 38 µM. Besides, the “effect on β-hematin formation” value in the data set on β-hematin formation is “none”.

`COc1cc(C)ccc1NC(=S)c1nccc2ccccc12` [Compound 13a]: the inhibition in data set [1] (Plasmodium falciparum) is below 50%. In data set [1] (at concentrations up to 200 μM, strain 3D7), the “inhibition of proliferation of P. falciparum” value was at most 50%.

With `COc1cc(C)ccc1NC(=O)c1cnc2ccccc2c1` [Compound 12c], the IC50 in data set [1] (setting [3]) came out at 62 µM.

For `S=C(Nc1ccccc1)c1nccc2ccccc12` [Compound 13d], the inhibition in data set [1] (Plasmodium falciparum) was below 50%.

With `COc1cc(C)ccc1NC(=S)c1cnc2ccccc2c1` [Compound 13c], in data set [1] (setting [3]), the IC50 turned out to be 61 µM. Besides, in data set [1] (Plasmodium falciparum), the inhibition was above 50%. Besides, the “solubility in DMSO” value in the data set “Solubility in DMSO” is “lower solubility”.

Take `COc1cc(C)ccc1NC(=O)c1nccc2ccccc12.Cl` [Compound 12j]: in data set [1] (compared with isoquinoline carboxamide 12a, strain 3D7), the “reduction of antiplasmodial activity relative to 12a” value is “about 2 fold”. The IC50 in data set [1] (read-out: IC50 (P. falciparum proliferation), strain 3D7) turned out to be 136 µM.

Consider `S=C(Nc1ccccc1)c1cccnc1` [Compound 13h], for which, in data set [1] (Plasmodium falciparum), the inhibition is below 50%.

As for `CCN(CC)CCCC(C)Nc1ccnc2cc(Cl)ccc12` (stereo not shown) [chloroquine, Chloroquine, reference compound], the “effect on β-hematin formation” value in the data set with β-hematin formation was “inhibited”.

`C[C@H]1Cc2c([nH]c3cc(Cl)c(F)cc23)[C@@]2(N1)C(=O)Nc1ccc(Cl)cc12` [cipargamin]: in data set [2], the “effect on [Na^+]cyt” value is on record as “significant increase”.
